The results in this text go back to ChEMBL document CHEMBL1157421, “Tenacigenin B derivatives reverse P-glycoprotein-mediated multidrug resistance inHepG2/Dox cells” (J Nat Prod, 2008).

For experiment [1], the system named is HepG2. Put plainly: Reversal of P-glycoprotein-mediated drug resistance in human HepG2 cells assessed as increase in sensitivity at 39.2 uM in presence of doxorubicin. Type of experiment: cell-based. The procedure, abridged:
(§1)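 Resistance reversal by SRB assay. IC50s of doxorubicin, vinblastine, puromycin or paclitaxel were measured with or without modulator, with modulator alone as negative control and verapamil as positive control. Fold sensitization is the ratio of drug IC50 without modulator to drug IC50 with it. HepG2/Dox cells were kept drug-free for at least 7 days before use. Assays were run at least three times (mean ± SD).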

Experiment [2] relates to HepG2. Put plainly: Reversal of P-glycoprotein-mediated drug resistance in human HepG2 cells assessed as increase in sensitivity at 39.2 uM in presence of vinblastine. In kind it is cell-based. The procedure, abridged: as §1
Experiment [3] has as its system HepG2. Put plainly: Reversal of P-glycoprotein-mediated drug resistance in human HepG2 cells assessed as increase in sensitivity at 39.2 uM in presence of puromycin. In kind it is cell-based. Put shortly: as §1
Experiment [4] deals with HepG2. Put plainly: Reversal of P-glycoprotein-mediated drug resistance in human HepG2 cells assessed as increase in sensitivity at 39.2 uM in presence of paclitaxel. Type of experiment: cell-based. Put shortly:
as §1

Experiment [5] has as its system HepG2/Dox. Put plainly: Reversal of P-glycoprotein-mediated multidrug resistance in human HepG2/Dox cells assessed as increase in sensitivity at 39.2 uM in presence of doxorubicin. Type of experiment: cell-based. Put shortly: as §1
Experiment [6] deals with HepG2/Dox. Put plainly: Reversal of P-glycoprotein-mediated multidrug resistance in human HepG2/Dox cells assessed as increase in sensitivity at 19.6 uM in presence of doxorubicin. Type of experiment: cell-based. The procedure, abridged: as §1
Experiment [7] deals with HepG2/Dox. Put plainly: Reversal of P-glycoprotein-mediated multidrug resistance in human HepG2/Dox cells assessed as increase in sensitivity at 39.2 uM in presence of vinblastine. Type of experiment: cell-based. The procedure, abridged: as §1
Experiment [8] deals with HepG2/Dox. Put plainly: Reversal of P-glycoprotein-mediated multidrug resistance in human HepG2/Dox cells assessed as increase in sensitivity at 19.6 uM in presence of vinblastine. Type of experiment: cell-based. Put shortly:
as §1

Experiment [9] deals with HepG2/Dox. Put plainly: Reversal of P-glycoprotein-mediated multidrug resistance in human HepG2/Dox cells assessed as increase in sensitivity at 39.2 uM in presence of puromycin. Type of experiment: cell-based. The procedure, abridged:
as §1

For experiment [10], the system named is HepG2/Dox. Put plainly: Reversal of P-glycoprotein-mediated multidrug resistance in human HepG2/Dox cells assessed as increase in sensitivity at 19.6 uM in presence of puromycin. In kind it is cell-based. Put shortly:
as §1

The subject of experiment [11] is HepG2/Dox. Put plainly: Reversal of P-glycoprotein-mediated multidrug resistance in human HepG2/Dox cells assessed as increase in sensitivity at 39.2 uM in presence of paclitaxel. In kind it is cell-based. Put shortly: as §1
Experiment [12] deals with HepG2/Dox. Put plainly: Reversal of P-glycoprotein-mediated multidrug resistance in human HepG2/Dox cells assessed as increase in sensitivity at 19.6 uM in presence of paclitaxel. In kind it is cell-based. The procedure, abridged:
as §1

Experiment [13] concerns HepG2. Put plainly: Growth inhibition of doxorubicin-sensitive human HepG2 cells at 80 uM. In kind it is functional. Put shortly:
(§2)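 SRB growth assay. HepG2 and HepG2/Dox cells were grown in RPMI 1640 with 10% FBS at 37 °C and 5% CO2; resistant cells were kept drug-free for at least 7 days before use. IC50 was taken from the SRB assay, with at least three repeats, reported as mean ± SD.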

Experiment [14] is described as follows: Growth inhibition of multidrug resistant human HepG2/Dox cells at 80 uM. In kind it is functional. Put shortly: as §2
Experiment [15] relates to HepG2. Put plainly: Growth inhibition of human HepG2 cells after 72 hrs by SRB assay. Type of experiment: functional, cell-based. Particulars: HepG2, 72 h. Put shortly:
(§3)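 SRB growth assay giving IC50 values from at least three repeat experiments, reported as mean ± SD. HepG2/Dox is a doxorubicin-selected Pgp-overexpressing subline kept in 1.2 µM doxorubicin and grown drug-free for at least 7 days before use. Both lines grown in RPMI 1640 with 10% FBS at 37 °C, 5% CO2.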
In general terms: In SRB staining, fixed cells bind dye roughly in proportion to their protein.

A short description of experiment [16]: Growth inhibition of multidrug resistant human HepG2/Dox cells after 72 hrs by SRB assay. Type of experiment: functional, cell-based. Put shortly:
as §3

Each structure is given as a SMILES string.

Turning to `CC(=O)O[C@@H]1[C@@H](OC(=O)c2ccccc2)[C@@H]2[C@@]3(C)CC[C@H](O)C[C@@H]3CC[C@]23O[C@@]32CC[C@@H](C(C)=O)[C@@]12C` [11ALPHA-O-BENZOYL-12BETA-O-ACETYLTENACIGENIN B], the Ratio IC50 in the experiment on HepG2 [1] was determined as 1.2; in the experiment with HepG2 [2], 0.9; in the experiment on HepG2 [3], 1; with HepG2 [4] it was 1; in the experiment on HepG2/Dox [5], 15.6; in the experiment on HepG2/Dox [6], 10.1. Moreover, the Ratio IC50 with HepG2/Dox [7] amounted to 53.1; in the experiment with HepG2/Dox [8], 13; with HepG2/Dox [9], 15.5; with HepG2/Dox [10], 8.1; with HepG2/Dox [11], 326; with HepG2/Dox [12], 42.4. The inhibition at 80 µM (in the experiment with HepG2 [13]; in experiment [14]) was 50% each time.

`CC(=O)O[C@H]1C(=O)[C@@]2(C)[C@H]([C@H](OC(=O)c3ccccc3)[C@]3(O)C[C@H](OC(=O)[C@H](O)[C@@H](NC(=O)c4ccccc4)c4ccccc4)C(C)=C1C3(C)C)[C@]1(OC(C)=O)CO[C@@H]1C[C@@H]2O` [PACLITAXEL]: the IC50 (as a rule, the concentration that inhibits the measured activity by half) in the experiment with HepG2 [15] amounted to 5.9 nM; in experiment [16], 1400 nM.

`COc1ccc(C[C@H](N)C(=O)N[C@H]2[C@@H](O)[C@H](n3cnc4c(N(C)C)ncnc43)O[C@@H]2CO)cc1` [PUROMYCIN]: the concentration for half-maximal inhibition (IC50) with HepG2 [15] turned out to be 210 nM; in experiment [16], 20200 nM.

`CC[C@]1(O)C[C@@H]2CN(CCc3c([nH]c4ccccc34)[C@@](C(=O)OC)(c3cc4c(cc3OC)N(C)[C@H]3[C@@](O)(C(=O)OC)[C@H](OC(C)=O)[C@]5(CC)C=CCN6CC[C@]43[C@@H]65)C2)C1` [VINBLASTINE]: the concentration for half-maximal inhibition (IC50) is 0.26 nM in the experiment on HepG2 [15] and 260 nM in experiment [16].
